Values after ≈ are worked out from the molar mass of the structure shown. Read-outs that look alike come from different tables or passages of the source.
Assays:
[1] = Stability of codrugs in 0.3 M acetate buffer pH 5.0 at 32°C; format: physicochemical; conditions: 0.3 M acetate buffer pH 5.0, 32°C
Outline: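 Codrug was predissolved in ACN and spiked into prewarmed buffer (<1% ACN). 100 μl aliquots were taken at intervals, quenched with 900 μl ACN and held at -80°C. Analysis was by C18 HPLC-UV with ACN:acidic aqueous (70:30, pH 3.0) mobile phase and standards of 100–10,000 ng/ml. Data were fit to pseudo first-order kinetics; triplicate.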

[2] = In vitro diffusion studies across microneedle-treated skin; format: in vitro ADME, Yucatan miniature pig; conditions: skin at end of 48 h diffusion experiment
Outline: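 Yucatan minipig skin, dermatomed 1.4-1.8 mm, pierced 20 times with a 5-needle array (100 pores per 0.95 cm2 area). Flow-through cells held at 32°C. Donor: 250 μl of excess drug in 0.3 M acetate pH 5.0 with 10% PG. Receiver: pH 7.4 water with 20% ethanol, 1.5 ml/h. At 48 h the permeation area was minced and extracted overnight in 10 ml ACN at 32°C, then analysed by HPLC; n≥3.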

[3] = earlier proof of concept study; cited from earlier work
[4] = in 43% PG, 43% ethanol containing solution; data previously reported; cited from earlier work
[5] = Donor solution solubility determination; format: physicochemical; conditions: saturation solubility in 0.3 M acetate buffer pH 5.0 containing 10% propylene glycol, 32°C

| SMILES | Pseudo first order rate constant (k) [1] [days ^−1] | Stability (approx. half-life) [1] [days] | NTX and DIC (parent drugs) in the skin [2] | formulation half-life [3] [h] | Solubility [4] [mM] | Solubility [5] [mM] |
| --- | --- | --- | --- | --- | --- | --- |
| O=C(Cc1ccccc1Nc1c(Cl)cccc1Cl)Oc1ccc2c3c1O[C@H]1C(=O)CC[C@@]4(O)[C@@H](C2)N(CC2CC2)CC[C@]314 [Codrug I] | 0.0803 | 8.72 ± 1.05 | quantifiable | 96 to 120 | 7.23 (≈ 4480 µg/mL) | – |
| Cl.O=C(Cc1ccccc1Nc1c(Cl)cccc1Cl)Oc1ccc2c3c1O[C@H]1C(=O)CC[C@@]4(O)[C@@H](C2)N(CC2CC2)CC[C@]314 [Codrug I (hydrochloride salt)] | – | – | – | – | – | 83.8 ± 15.4 |
| O=C(Cc1ccccc1Nc1c(Cl)cccc1Cl)O[C@@H]1CC[C@@]2(O)[C@H]3Cc4ccc(O)c5c4[C@@]2(CCN3CC2CC2)[C@H]1O5 [Codrug II] | 0.0052 | 130.88 ± 4.94 | – | – | – | – |

Reference: paper PMC3870048 (Pharmaceutical research, 2013)
